# Active and inactive are the calls of the source. No cut-off for these calls is given here.
# Columns and labels:
# [1] = molecular target: T1, Inhibitor of nuclear factor kappa-B kinase subunit beta (Homo sapiens, UniProt O14920); assay: Inhibition of human IKKbeta using IKKtide as substrate after 20 mins by [gamma-33P]-ATP based radiometric assay
# T1 sequence (O14920 whole entry): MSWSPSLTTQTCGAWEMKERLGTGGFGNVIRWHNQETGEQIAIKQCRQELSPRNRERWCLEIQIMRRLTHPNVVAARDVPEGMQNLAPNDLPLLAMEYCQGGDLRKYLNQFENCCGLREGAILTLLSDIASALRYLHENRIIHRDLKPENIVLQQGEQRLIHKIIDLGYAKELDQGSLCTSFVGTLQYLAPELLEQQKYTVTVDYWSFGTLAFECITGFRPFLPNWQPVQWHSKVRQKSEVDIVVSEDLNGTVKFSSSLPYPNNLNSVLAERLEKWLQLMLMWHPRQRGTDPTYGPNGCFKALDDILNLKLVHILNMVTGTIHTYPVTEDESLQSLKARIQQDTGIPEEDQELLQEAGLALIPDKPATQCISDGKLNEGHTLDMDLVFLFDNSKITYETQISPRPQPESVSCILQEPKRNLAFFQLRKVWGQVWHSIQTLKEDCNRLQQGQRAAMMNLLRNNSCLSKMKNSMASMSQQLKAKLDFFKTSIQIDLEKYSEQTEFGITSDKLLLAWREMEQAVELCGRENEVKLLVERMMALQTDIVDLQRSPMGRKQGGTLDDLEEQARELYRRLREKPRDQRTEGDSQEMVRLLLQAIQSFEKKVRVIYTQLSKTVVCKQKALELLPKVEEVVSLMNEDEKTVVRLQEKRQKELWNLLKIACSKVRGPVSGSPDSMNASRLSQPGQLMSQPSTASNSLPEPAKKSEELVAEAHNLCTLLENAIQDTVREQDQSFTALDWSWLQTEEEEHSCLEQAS
# [2] = molecular target: T2, Inhibitor of nuclear factor kappa-B kinase subunit beta (Homo sapiens) (UniProt O14920); assay: Inhibition of IKKbeta (unknown origin) at 10 uM using IkappaBalpha-derived 5FAMGRHDSGLDSMK-NH2 as substrate preincubated for 10 mins followed by substrate addition measured after 2 hrs by IMAP based TR-FRET assay relative to control
# T2 sequence (whole entry): T1 sequence (O14920 whole entry)
# How it was run: (§1)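 Recombinant IKK2 at 0.5 µg/mL in 10 mM Tris-HCl pH 7.2, 10 mM MgCl2, 0.05% NaN3, 1 mM DTT, 0.01% Tween-20. Compound preincubated with enzyme for 10 min, then 1 μM 5-FAM IκBα peptide and 3 μM ATP added; reaction at room temperature for 2 h. IMAP binding reagent (1:600) plus terbium donor (1:400) added 15 h before the TR-FRET read. Percent inhibition measured at 10 µM.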
# [3] = Cytotoxicity against LPS-treated mouse RAW264.7 cells assessed as decrease in cell viability after 24 hrs by MTT assay; assay type: cell-based; conditions: LPS-treated RAW264.7 cells
# How it was run: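 RAW 264.7 cells seeded at 1×10^5 cells/mL, grown overnight, then exposed to samples for 24 h, with or without 1 μg/ml LPS. MTT added from a 5 mg/mL PBS stock for 4 h at 37 °C. Formazan dissolved in DMSO and absorbance read at 540 nm. IC80 is the concentration lowering viability to 80% in the presence of LPS.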
# [4] = molecular target: T1, Inhibitor of nuclear factor kappa-B kinase subunit beta; assay: Inhibition of IKKbeta (unknown origin) using IkappaBalpha-derived 5FAMGRHDSGLDSMK-NH2 as substrate preincubated for 10 mins followed by substrate addition measured after 2 hrs by IMAP based TR-FRET assay; how it was run: as §1
# [5] = molecular target: T2, Inhibitor of nuclear factor kappa-B kinase subunit beta (Homo sapiens); assay: Irreversible inhibition of IKKbeta (unknown origin) at 0.001 to 30 uM using IkappaBalpha-derived 5FAMGRHDSGLDSMK-NH2 as substrate measured up to 60 mins
# How it was run: (§2)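 Same IKK2 IMAP TR-FRET system (0.5 µg/mL enzyme, 1 μM peptide, 3 μM ATP, room temperature). Ten concentrations, 0.001–30 μM, with reactions run for 0, 20, 40 or 60 min instead of 2 h. Dose–response curves fitted at each time point. Kobs obtained from ln(% activity remaining) against time, then regressed nonlinearly against concentration.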
# [6] = molecular target: T1, Inhibitor of nuclear factor kappa-B kinase subunit beta; assay: Irreversible inhibition of IKKbeta (unknown origin) using IkappaBalpha-derived 5FAMGRHDSGLDSMK-NH2 as substrate measured immediately; how it was run: as §2
# [7] = molecular target: T1, Inhibitor of nuclear factor kappa-B kinase subunit beta; assay: Irreversible inhibition of IKKbeta (unknown origin) using IkappaBalpha-derived 5FAMGRHDSGLDSMK-NH2 as substrate measured after 20 mins; how it was run: as §2
# [8] = molecular target: T1, Inhibitor of nuclear factor kappa-B kinase subunit beta; assay: Irreversible inhibition of IKKbeta (unknown origin) using IkappaBalpha-derived 5FAMGRHDSGLDSMK-NH2 as substrate measured after 40 mins; how it was run: as §2
# [9] = molecular target: T1, Inhibitor of nuclear factor kappa-B kinase subunit beta; assay: Irreversible inhibition of IKKbeta (unknown origin) using IkappaBalpha-derived 5FAMGRHDSGLDSMK-NH2 as substrate measured after 60 mins; how it was run: as §2
# RAW264.7 [10] = assay: Antiinflammatory activity against mouse RAW264.7 cells assessed as inhibition of LPS-induced PGE2 production incubated for 1 hr followed by LPS addition measured after 24 hrs by ELISA; assay type: functional, cell-based
# How it was run: (§3)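 RAW 264.7 macrophages (DMEM, 10% FBS, penicillin/streptomycin, 37 °C, 5% CO2) plated at 2×10^5 cells/mL and left overnight. Compounds at 1.5, 3 and 6 μM, or NS-398 as positive control, given for 1 h, then LPS (10 ng/mL) for 24 h. PGE2 and TNF-α in diluted culture medium quantified by ELISA. IC50 is the concentration halving the produced mediator.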
# RAW264.7 [11] = assay: Antiinflammatory activity against mouse RAW264.7 cells assessed as inhibition of LPS-induced TNFalpha production incubated for 1 hr followed by LPS addition measured after 24 hrs by ELISA; assay type: functional, cell-based; how it was run: as §3
# hERG (KCNH2) = hERG (KCNH2) (Homo sapiens, UniProt Q12809); assay: Inhibition of human ERG expressed in CHOK1 cells assessed as reduction in tail current at 100 uM and -80 holding potential after 100 to 200 secs by whole cell automated patch-clamp electrophysiology assay relative to control; assay type: ADME, cell-based; conditions: CHO-K1 cells expressing human ERG
# Chain of hERG (KCNH2) (Q12809 whole entry, the tested form may be a part): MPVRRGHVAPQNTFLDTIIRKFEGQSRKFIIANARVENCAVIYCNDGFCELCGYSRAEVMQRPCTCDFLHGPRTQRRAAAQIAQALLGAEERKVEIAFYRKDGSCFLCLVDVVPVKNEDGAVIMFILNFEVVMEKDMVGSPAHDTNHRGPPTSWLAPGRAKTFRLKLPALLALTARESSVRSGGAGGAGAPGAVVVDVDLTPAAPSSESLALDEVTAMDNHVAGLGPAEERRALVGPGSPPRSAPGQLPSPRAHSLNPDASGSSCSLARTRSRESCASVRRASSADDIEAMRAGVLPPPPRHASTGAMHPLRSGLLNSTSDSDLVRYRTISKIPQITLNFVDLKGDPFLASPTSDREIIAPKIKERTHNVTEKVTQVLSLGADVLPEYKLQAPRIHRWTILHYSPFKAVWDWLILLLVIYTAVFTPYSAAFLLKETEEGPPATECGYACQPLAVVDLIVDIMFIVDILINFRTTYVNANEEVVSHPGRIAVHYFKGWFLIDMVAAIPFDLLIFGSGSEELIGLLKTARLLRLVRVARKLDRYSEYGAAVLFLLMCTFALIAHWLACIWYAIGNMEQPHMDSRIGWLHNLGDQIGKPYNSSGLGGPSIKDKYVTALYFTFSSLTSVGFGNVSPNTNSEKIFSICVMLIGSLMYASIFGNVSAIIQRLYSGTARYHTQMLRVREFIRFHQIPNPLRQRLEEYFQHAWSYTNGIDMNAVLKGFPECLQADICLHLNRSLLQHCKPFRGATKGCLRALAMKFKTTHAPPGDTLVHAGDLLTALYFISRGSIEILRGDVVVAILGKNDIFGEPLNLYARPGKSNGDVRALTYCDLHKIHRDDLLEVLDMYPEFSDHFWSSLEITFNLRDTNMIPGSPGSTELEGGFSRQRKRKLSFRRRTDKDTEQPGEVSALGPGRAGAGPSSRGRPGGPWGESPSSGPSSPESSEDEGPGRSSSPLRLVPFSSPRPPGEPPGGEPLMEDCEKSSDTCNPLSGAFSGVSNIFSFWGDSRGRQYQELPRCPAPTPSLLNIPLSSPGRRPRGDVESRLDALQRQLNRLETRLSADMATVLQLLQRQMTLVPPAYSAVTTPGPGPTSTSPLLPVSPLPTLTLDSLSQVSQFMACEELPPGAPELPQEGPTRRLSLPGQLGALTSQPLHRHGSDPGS
# How it was run: (§4)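 CHO-K1 Tet-On hERG cells, with expression induced by doxycycline 5 μg/ml, recorded 20–32 h after induction. Whole-cell automated patch clamp used intracellular solution of 50 KCl, 60 KF, 10 NaCl, 2 MgCl2, 20 EGTA, 10 HEPES pH 7.2 (mM) and extracellular solution of 140 NaCl, 4 KCl, 2 CaCl2, 1 MgCl2, 5 glucose, 10 HEPES pH 7.4. Compound perfused for 100–200 s until tail-current block reached equilibrium. Percent inhibition taken at 100 μM.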
# [12] = molecular target: Voltage-gated inwardly rectifying potassium channel KCNH2 (Homo sapiens, UniProt Q12809); assay: Inhibition of human ERG expressed in CHOK1 cells assessed as reduction in tail current at -80 holding potential after 100 to 200 secs by whole cell automated patch-clamp electrophysiology assay; assay type: ADME, cell-based; how it was run: as §4
# Chain of Voltage-gated inwardly rectifying potassium channel KCNH2 (Q12809 whole entry): as the sequence (Q12809 whole entry, the tested form may be a part) above
# [13] = system: hERG (KCNH2) versus IKKbeta; assay: Safety index, ratio of compound IC50 for human ERG expressed in CHOK1 cells to IC50 for IKKbeta (unknown origin); assay type: toxicity, cell-based; conditions: CHO-K1 cells expressing human ERG, read-out: Ratio IC50
# How it was run: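 Safety index calculated as hERG IC50 divided by IKK-β IC50.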
structure (smiles),measurement,setting,value
O=C1N/C(=N\c2ccc(O)cc2)S/C1=C\c1cc2ccccc2[nH]1,IC50,[1],97.4 µM
COCCN1CCN(CCCCOc2ccc(N3C(=O)S/C(=C\c4ccc(Oc5ccc(Br)cc5)cc4)C3=O)cc2)CC1,inhibition,[2],0%
O=C1S/C(=C\c2ccc(Oc3ccc(F)cc3)cc2)C(=O)N1c1ccc(OCCCCCN2CCN(CC3CC3)CC2)cc1,IC80 at 24 h,[3],> 6 µM
same,inhibition,[2],92.8%
same,IC50,[4],0.4 µM
same,inhibition,[5],Active
same,IC50,[6],1.1 µM
same,IC50,[7],0.34 µM
same,IC50,[8],0.299 µM
same,IC50,[9],0.24 µM
same,Activity,RAW264.7 [10],Dose-dependent effect
same,IC50,RAW264.7 [10],> 6 µM
same,IC50,RAW264.7 [11],1.67 µM
O=C1S/C(=C\c2ccc(N3CCOCC3)c(Cl)c2)C(=O)N1c1ccc(OCCCN2CCN(CC3CC3)CC2)cc1,IC80 at 24 h,[3],2.67 µM
same,inhibition,[2],90.7%
same,IC50,[4],0.7 µM
same,inhibition,[5],Active
same,IC50,[6],0.372 µM
same,IC50,[7],0.288 µM
same,IC50,[8],0.251 µM
same,IC50,[9],0.252 µM
same,IC50,RAW264.7 [11],> 6 µM
O=C(C1CC1)N1CCN(CCCCOc2ccc(N3C(=O)S/C(=C\c4ccc(Oc5ccc(Br)cc5)cc4)C3=O)cc2)CC1,inhibition,[2],52.4%
same,IC50,[4],8.6 µM
same,inhibition at 100 µM,hERG (KCNH2),17.1%
O=C1S/C(=C\c2ccc(Oc3ccc(Cl)cc3)cc2)C(=O)N1c1ccc(OCCCCN2CCN(CC3CC3)CC2)cc1,inhibition,[2],37.5%
CS(=O)(=O)N1CCN(CCCCOc2ccc(N3C(=O)S/C(=C\c4ccc(Oc5ccc(F)cc5)cc4)C3=O)cc2)CC1,inhibition,[2],2.7%
COCCCN1CCN(CCCCOc2ccc(N3C(=O)S/C(=C\c4ccc(Oc5ccc(Br)cc5)cc4)C3=O)cc2)CC1,inhibition,[2],0%
COCCCN1CCN(CCCCOc2ccc(N3C(=O)S/C(=C\c4ccc(Oc5ccc(Cl)cc5)cc4)C3=O)cc2)CC1,inhibition,[2],1.6%
CS(=O)(=O)N1CCN(CCCCOc2ccc(N3C(=O)S/C(=C\c4ccc(Oc5ccc([N+](=O)[O-])cc5)cc4)C3=O)cc2)CC1,inhibition,[2],0%
COCCN1CCN(CCCCOc2ccc(N3C(=O)S/C(=C\c4ccc(Oc5ccc(F)cc5)cc4)C3=O)cc2)CC1,inhibition,[2],1.6%
COCCN1CCN(CCCCOc2ccc(N3C(=O)S/C(=C\c4ccc(Oc5ccc([N+](=O)[O-])cc5)cc4)C3=O)cc2)CC1,inhibition,[2],9.3%
COCCCN1CCN(CCCCOc2ccc(N3C(=O)S/C(=C\c4ccc(Oc5ccc(F)cc5)cc4)C3=O)cc2)CC1,inhibition,[2],0.7%
O=C(C1CC1)N1CCN(CCCCOc2ccc(N3C(=O)S/C(=C\c4ccc(Oc5ccc([N+](=O)[O-])cc5)cc4)C3=O)cc2)CC1,inhibition,[2],21.7%
O=C1S/C(=C\c2ccc(Oc3ccc(Br)cc3)cc2)C(=O)N1c1ccc(OCCCCN2CCN(CC3CC3)CC2)cc1,inhibition,[2],60.8%
same,IC50,[4],7.9 µM
same,inhibition at 100 µM,hERG (KCNH2),66.5%
same,IC50,[12],27.5 µM
same,selectivity ratio,[13],3.5
COCCN1CCN(CCCCOc2ccc(N3C(=O)S/C(=C\c4ccc(Oc5ccc(Cl)cc5)cc4)C3=O)cc2)CC1,inhibition,[2],1.7%
Nc1nc(N)nc(-c2ccc(Oc3ccccc3N)cc2)n1,IC50,[1],7.8 µM
O=C1S/C(=C\c2ccc(Oc3ccc(F)cc3)cc2)C(=O)N1c1ccc(OCCCCN2CCN(CC3CC3)CC2)cc1,inhibition,[2],85.7%
same,IC50,[4],1.7 µM
same,inhibition at 100 µM,hERG (KCNH2),99.5%
same,IC50,[12],3.4 µM
same,selectivity ratio,[13],2
COCCCN1CCN(CCCCOc2ccc(N3C(=O)S/C(=C\c4ccc(Oc5ccc([N+](=O)[O-])cc5)cc4)C3=O)cc2)CC1,inhibition,[2],9.4%
O=C1S/C(=C\c2ccc(N3CCOCC3)c(Cl)c2)C(=O)N1c1ccc(OCCCCCN2CCN(CC3CC3)CC2)cc1,IC80 at 24 h,[3],< 1.5 µM
same,inhibition,[2],92.1%
same,IC50,[4],0.9 µM
same,Activity,RAW264.7 [10],Dose-dependent effect
same,IC50,RAW264.7 [10],> 6 µM
O=C(C1CC1)N1CCN(CCCCOc2ccc(N3C(=O)S/C(=C\c4ccc(Oc5ccc(F)cc5)cc4)C3=O)cc2)CC1,inhibition,[2],21.2%
O=C(C1CC1)N1CCN(CCCCOc2ccc(N3C(=O)S/C(=C\c4ccc(Oc5ccc(Cl)cc5)cc4)C3=O)cc2)CC1,inhibition,[2],17%
O=C1S/C(=C\c2ccc(Oc3ccc([N+](=O)[O-])cc3)cc2)C(=O)N1c1ccc(OCCCCN2CCN(CC3CC3)CC2)cc1,IC80 at 24 h,[3],> 6 µM
same,inhibition,[2],85.6%
same,IC50,[4],1.5 µM
same,Activity,RAW264.7 [10],Dose-dependent effect
same,IC50,RAW264.7 [10],> 6 µM
same,IC50,RAW264.7 [11],3.41 µM
same,inhibition at 100 µM,hERG (KCNH2),61.2%
same,IC50,[12],55.3 µM
same,selectivity ratio,[13],36.9
O=C1S/C(=C\c2ccc(Oc3ccc(F)cc3)cc2)C(=O)N1c1ccc(OCCCN2CCN(CC3CC3)CC2)cc1,inhibition,[2],88.8%
same,IC50,[4],1.4 µM
CS(=O)(=O)N1CCN(CCCCOc2ccc(N3C(=O)S/C(=C\c4ccc(Oc5ccc(Br)cc5)cc4)C3=O)cc2)CC1,inhibition,[2],3.3%
CS(=O)(=O)N1CCN(CCCCOc2ccc(N3C(=O)S/C(=C\c4ccc(Oc5ccc(Cl)cc5)cc4)C3=O)cc2)CC1,inhibition,[2],0.8%
